Assay results taken from ChEMBL document CHEMBL2321693, “Optimizing solubility and permeability of a biopharmaceutics classification system (BCS) class 4 antibiotic drug using lipophilic fragments disturbing the crystal lattice” (J Med Chem, 2013).

How the values were obtained:
[1] = Apparent permeability of the compound from apical to basolateral side in human Caco2 cells at pH 6.5/7.4 by LC-MS/MS analysis; assay type: ADME, cell-based; conditions: Caco-2, pH 6.5
Method in brief: (§1)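 Caco-2 monolayers ([…] cells seeded on polycarbonate inserts, 0.4 μm pores), kept in 90% air/10% CO2. Transport run at 37 °C across a 6.5/7.4 pH gradient, started by adding 10 μM drug to the donor side. Papp = (ΔQ/Δt)/(A·C0), from steady-state flux, filter area and initial donor concentration. LC-MS/MS quantitation. Mean ± SD of triplicates.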

[2] = Apparent permeability of the compound from basolateral to apical side in human Caco2 cells by LC-MS/MS analysis; assay type: ADME, cell-based; conditions: Caco-2; method in brief: as §1
[3] = Efflux ratio of permeability from basolateral to apical side to apical to basolateral side in human Caco2 cells; assay type: ADME, cell-based; conditions: Caco-2
[4] = Apparent solubility of the compound in fasted state simulated intestinal fluid at pH 6.5 by shake flask method relative to ciprofloxacin; assay type: physicochemical; conditions: simulated gi fluid
Method in brief: (§2)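 Small-scale shake flask. Excess solid in 500 μL medium (n = 3): USP pH 7.4 phosphate buffer, or pH 6.5 phosphate buffer or FaSSIF per Galia. Supernatant assayed by LC-MS/MS.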

[5] = Apparent solubility of the compound in phosphate buffer at pH 7.4 by shake flask method relative to ciprofloxacin; assay type: physicochemical; method in brief: as §2
[6] = Apparent solubility of the compound in phosphate buffer at pH 6.5 by shake flask method relative to ciprofloxacin; assay type: physicochemical; method in brief: as §2

| Compound | Papp A→B [1] | Papp B→A [2] | efflux ratio [3] | fold change (FC) [4] | fold change (FC) [5] | fold change (FC) [6] |
| --- | --- | --- | --- | --- | --- | --- |
| CC(C)OC(=O)c1cn(C2CC2)c2cc(N3CCNCC3)c(F)cc2c1=O | 4.69 ×10⁻⁶ cm/s | 35.2 ×10⁻⁶ cm/s | 7 | 0.5 | 0.5 | 0.5 |
| COC(=O)c1cn(C2CC2)c2cc(N3CCNCC3)c(F)cc2c1=O | 1.01 ×10⁻⁶ cm/s | 19.7 ×10⁻⁶ cm/s | 19 | 111 | 48 | 66 |
| CCCCOC(=O)c1cn(C2CC2)c2cc(N3CCNCC3)c(F)cc2c1=O | 4.95 ×10⁻⁶ cm/s | 65.9 ×10⁻⁶ cm/s | 13 | 10 | 4 | 27 |
| CCCCCCOC(=O)c1cn(C2CC2)c2cc(N3CCNCC3)c(F)cc2c1=O | 13.9 ×10⁻⁶ cm/s | 264 ×10⁻⁶ cm/s | 19 | – | – | – |
| CCOC(=O)c1cn(C2CC2)c2cc(N3CCNCC3)c(F)cc2c1=O [CIPROFLOXACIN ETHYL ESTER] | 3.45 ×10⁻⁶ cm/s | 24.3 ×10⁻⁶ cm/s | 7 | 2 | 2 | 2 |
| CCCOC(=O)c1cn(C2CC2)c2cc(N3CCNCC3)c(F)cc2c1=O | 0.43 ×10⁻⁶ cm/s | 62.8 ×10⁻⁶ cm/s | 146 | 0.5 | 0.5 | 0.5 |
| O=C(OCc1ccccc1)c1cn(C2CC2)c2cc(N3CCNCC3)c(F)cc2c1=O | 6.42 ×10⁻⁶ cm/s | 116 ×10⁻⁶ cm/s | 18 | – | – | – |
